Laboratory results from ChEMBL document CHEMBL3351868, “Structure-affinity relationships and pharmacological characterization of new alkyl-resorcinol cannabinoid receptor ligands: Identification of a dual cannabinoid receptor/TRPA1 channel agonist” (Bioorg Med Chem, 2014).
Activity calls are given as the source filed them. The rule behind the calls is not given here.

Legend:
Cannabinoid receptor 1 [1] = target: T1, Cannabinoid receptor 1 (Homo sapiens, UniProt P21554); assay: Displacement of [3H]CP-55,940 from human recombinant CB1 receptor expressed in HEK293 cell membranes
Cannabinoid receptor 2 [2] = target: T2, Cannabinoid receptor 2 (Homo sapiens, UniProt P34972); assay: Displacement of [3H]CP-55,940 from human recombinant CB2 receptor expressed in HEK293 cell membranes
Homo sapiens [3] = species: Homo sapiens; assay: Selectivity index, ratio of Ki for human recombinant CB1 receptor to Ki for human recombinant CB2 receptor
Homo sapiens [4] = species: Homo sapiens; assay: Selectivity index, ratio of Ki for human recombinant CB2 receptor to Ki for human recombinant CB1 receptor
Cannabinoid receptor 1 [5] = target: T1, Cannabinoid receptor 1; assay: Agonist activity at human recombinant CB1 receptor expressed in CHO cell membranes by [35S]GTPgammaS binding assay; type: functional
Summary of the method: (§1)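 Membranes from CHO cells stably expressing human CB1 or CB2, 50 µg protein per well, in Tris buffer with 100 mM NaCl, 5 mM MgCl2, 1 mM DTT, 1 mM EDTA, 0.1% BSA, pH 7.4. Incubated 60 min at 30°C with 0.1 nM [35S]GTPγS, 30 µM GDP and compound in DMSO. Nonspecific binding defined with 30 µM GTPγS. Filtration and scintillation counting. Percent change relative to DMSO control, n=6. EC50/Emax from sigmoidal fit.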

Cannabinoid receptor 1 [6] = target: T1, Cannabinoid receptor 1; assay: Agonist activity at human recombinant CB1 receptor expressed in CHO cell membranes assessed as stimulation of [35S]GTPgammaS binding relative to basal level; type: functional; summary of the method: as §1
Cannabinoid receptor 2 [7] = target: T2, Cannabinoid receptor 2; assay: Agonist activity at human recombinant CB2 receptor expressed in CHO cell membranes by [35S]GTPgammaS binding assay; type: functional; summary of the method: as §1
Cannabinoid receptor 2 [8] = target: T2, Cannabinoid receptor 2; assay: Agonist activity at human recombinant CB2 receptor expressed in CHO cell membranes assessed as stimulation of [35S]GTPgammaS binding relative to basal level; type: functional; summary of the method: as §1
Mus musculus [9] = assay: Antinociceptive activity in Swiss-Webster mouse assessed as reduction in second phase of formalin-induced nociceptive behavior at 3 and 4 mg/kg, ip; type: functional, organism-based; parameters: dose 4 mg/kg
Summary of the method: (§2)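 Mice received compound or vehicle (0.9% NaCl) i.p. 10 min before formalin (1.25%) injected subcutaneously into the hind paw. Lifting, favouring, licking, shaking and flinching were scored blind as total duration per 5-min bin over 60 min. 8-10 animals per group; one-way ANOVA with Bonferroni test.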

Mus musculus [10] = assay: Antinociceptive activity in Swiss-Webster mouse assessed as reduction in second phase of formalin-induced nociceptive behavior at 4 mg/kg, ip after 40 mins; type: functional, organism-based; parameters: dose 4 mg/kg; summary of the method: as §2
Mus musculus [11] = assay: Toxicity in Swiss-Webster mouse formalin-induced pain model assessed as induction of abdominal writhing at >4 mg/kg, ip; type: organism-based, Abdomen; details: in vivo; summary of the method: as §2
[12] = target: T3, Transient receptor potential cation channel subfamily V member 1 (Homo sapiens, UniProt Q8NER1); assay: Agonist activity at human recombinant TRPV1 expressed in HEK293 cells assessed as increase in intracellular calcium level by fluorescence assay relative to ionomycin; type: cell-based
Summary of the method: (§3)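 HEK293 cells stably expressing human TRPV1 were loaded with Fluo-4-AM (4 µM, 1 h, room temperature). Cells stirred in Tyrode's buffer pH 7.4; fluorescence read at ex 488/em 516 nm, 25 °C. Wild-type HEK293 response subtracted. Efficacy as percent of 4 µM ionomycin. EC50 from sigmoidal fit, n=3.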

[13] = target: T3, Transient receptor potential cation channel subfamily V member 1; assay: Agonist activity at human recombinant TRPV1 expressed in HEK293 cells assessed as increase in intracellular calcium level by fluorescence assay; type: cell-based; summary of the method: as §3
[14] = target: T3, Transient receptor potential cation channel subfamily V member 1; assay: Antagonist activity against human recombinant TRPV1 expressed in HEK293 cells assessed as reduction in capsaicin-induced intracellular calcium response pre-incubated 5 mins before capsaicin addition by fluorescence assay; type: cell-based
Summary of the method: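 Human TRPV1-HEK293 cells loaded with Fluo-4 in Tyrode's buffer pH 7.4, 25 °C. Compound added 5 min before 0.1 µM capsaicin. IC50 taken as half-maximal inhibition of the capsaicin-induced [Ca2+]i rise, n=3.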

[15] = target: Transient receptor potential cation channel subfamily A member 1 (Rattus norvegicus) (UniProt Q6RI86); assay: Agonist activity at rat recombinant TRPA1 expressed in HEK293 cells assessed as increase in intracellular calcium level by fluorescence assay relative to isothiocyanate; type: cell-based
Summary of the method: as §3, with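 “expressing rat TRPA1” for “expressing human TRPV1”, “7.4; [Ca2+]i” for “7.4;”, “of 100” for “of 4”, “µM allyl isothiocyanate.” for “µM ionomycin.”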

[16] = target: T4, Transient receptor potential cation channel subfamily A member 1 (Rattus norvegicus, UniProt Q6RI86); assay: Agonist activity at rat recombinant TRPA1 expressed in HEK293 cells assessed as increase in intracellular calcium level by fluorescence assay; type: cell-based
Summary of the method: as §3, with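 “expressing rat TRPA1” for “expressing human TRPV1”, “7.4; [Ca2+]i” for “7.4;”, “of 100” for “of 4”, “µM allyl isothiocyanate.” for “µM ionomycin.”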

[17] = target: T4, Transient receptor potential cation channel subfamily A member 1; assay: Antagonist activity at rat recombinant TRPA1 expressed in HEK293 cells assessed as reduction in isothiocynate-induced increase in intracellular calcium response by fluorescence assay; type: cell-based
Summary of the method: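 Rat TRPA1-HEK293 cells loaded with Fluo-4 in Tyrode's buffer pH 7.4, 25 °C. Compound given as a 5 min pre-incubation before 100 µM allyl isothiocyanate. IC50 for half-maximal inhibition of the agonist-evoked [Ca2+]i rise, n=3.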

[18] = Cytotoxicity against mouse NIH/3T3 cells after 24 hrs by neutral red assay; type: cell-based; details: NIH3T3, 24 h
Summary of the method: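 NIH3T3 mouse fibroblasts in DMEM with 10% FCS were seeded and after 24 h exposed to compound in DMSO (5-200 µM, six replicates) for 24 h. Viability measured by neutral red uptake (3 h dye incubation, then acetic acid/ethanol extraction). IC50 derived.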

T3 sequence (Q8NER1 whole entry): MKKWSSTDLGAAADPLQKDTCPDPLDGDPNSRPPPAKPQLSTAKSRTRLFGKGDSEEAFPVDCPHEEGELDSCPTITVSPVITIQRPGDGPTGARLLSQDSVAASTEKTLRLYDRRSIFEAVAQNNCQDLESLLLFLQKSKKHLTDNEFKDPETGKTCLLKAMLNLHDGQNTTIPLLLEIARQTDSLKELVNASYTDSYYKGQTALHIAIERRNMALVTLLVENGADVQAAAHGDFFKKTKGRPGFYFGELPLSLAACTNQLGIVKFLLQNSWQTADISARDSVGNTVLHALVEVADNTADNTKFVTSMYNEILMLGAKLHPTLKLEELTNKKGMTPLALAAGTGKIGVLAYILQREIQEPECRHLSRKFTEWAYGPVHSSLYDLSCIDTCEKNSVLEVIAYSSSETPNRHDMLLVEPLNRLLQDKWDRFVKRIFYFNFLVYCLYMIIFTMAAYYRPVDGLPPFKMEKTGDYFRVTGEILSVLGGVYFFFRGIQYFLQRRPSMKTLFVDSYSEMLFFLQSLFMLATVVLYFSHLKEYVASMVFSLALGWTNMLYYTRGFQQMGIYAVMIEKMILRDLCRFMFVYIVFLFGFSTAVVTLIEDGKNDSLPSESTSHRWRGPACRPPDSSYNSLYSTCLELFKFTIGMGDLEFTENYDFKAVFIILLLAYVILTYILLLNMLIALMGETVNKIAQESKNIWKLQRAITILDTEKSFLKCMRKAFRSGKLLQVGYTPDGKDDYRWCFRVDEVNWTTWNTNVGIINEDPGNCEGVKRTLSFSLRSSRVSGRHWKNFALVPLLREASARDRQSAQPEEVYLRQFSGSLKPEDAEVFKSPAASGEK
T2 sequence (P34972 whole entry): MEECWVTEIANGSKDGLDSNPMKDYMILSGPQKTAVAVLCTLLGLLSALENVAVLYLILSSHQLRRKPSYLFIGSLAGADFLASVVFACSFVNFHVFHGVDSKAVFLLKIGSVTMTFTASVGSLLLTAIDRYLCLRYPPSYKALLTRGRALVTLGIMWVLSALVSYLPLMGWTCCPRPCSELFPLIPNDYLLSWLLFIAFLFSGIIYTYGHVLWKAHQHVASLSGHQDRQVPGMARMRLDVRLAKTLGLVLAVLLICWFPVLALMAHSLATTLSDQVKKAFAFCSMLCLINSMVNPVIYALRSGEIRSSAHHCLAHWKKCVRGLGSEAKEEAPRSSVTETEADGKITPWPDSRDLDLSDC
T1 sequence (P21554 whole entry): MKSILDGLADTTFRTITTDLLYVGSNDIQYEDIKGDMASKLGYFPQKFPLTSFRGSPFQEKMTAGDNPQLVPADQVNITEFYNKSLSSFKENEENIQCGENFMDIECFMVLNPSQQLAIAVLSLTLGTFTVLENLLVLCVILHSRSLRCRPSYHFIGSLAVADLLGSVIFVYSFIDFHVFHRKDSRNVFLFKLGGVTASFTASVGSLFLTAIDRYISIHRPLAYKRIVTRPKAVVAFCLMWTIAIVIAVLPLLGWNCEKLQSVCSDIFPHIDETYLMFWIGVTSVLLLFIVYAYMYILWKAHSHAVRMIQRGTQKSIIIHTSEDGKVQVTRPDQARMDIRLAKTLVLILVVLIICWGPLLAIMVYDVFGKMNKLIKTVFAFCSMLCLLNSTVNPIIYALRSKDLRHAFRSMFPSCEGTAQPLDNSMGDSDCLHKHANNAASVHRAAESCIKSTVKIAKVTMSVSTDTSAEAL
T4 sequence (Q6RI86 whole entry): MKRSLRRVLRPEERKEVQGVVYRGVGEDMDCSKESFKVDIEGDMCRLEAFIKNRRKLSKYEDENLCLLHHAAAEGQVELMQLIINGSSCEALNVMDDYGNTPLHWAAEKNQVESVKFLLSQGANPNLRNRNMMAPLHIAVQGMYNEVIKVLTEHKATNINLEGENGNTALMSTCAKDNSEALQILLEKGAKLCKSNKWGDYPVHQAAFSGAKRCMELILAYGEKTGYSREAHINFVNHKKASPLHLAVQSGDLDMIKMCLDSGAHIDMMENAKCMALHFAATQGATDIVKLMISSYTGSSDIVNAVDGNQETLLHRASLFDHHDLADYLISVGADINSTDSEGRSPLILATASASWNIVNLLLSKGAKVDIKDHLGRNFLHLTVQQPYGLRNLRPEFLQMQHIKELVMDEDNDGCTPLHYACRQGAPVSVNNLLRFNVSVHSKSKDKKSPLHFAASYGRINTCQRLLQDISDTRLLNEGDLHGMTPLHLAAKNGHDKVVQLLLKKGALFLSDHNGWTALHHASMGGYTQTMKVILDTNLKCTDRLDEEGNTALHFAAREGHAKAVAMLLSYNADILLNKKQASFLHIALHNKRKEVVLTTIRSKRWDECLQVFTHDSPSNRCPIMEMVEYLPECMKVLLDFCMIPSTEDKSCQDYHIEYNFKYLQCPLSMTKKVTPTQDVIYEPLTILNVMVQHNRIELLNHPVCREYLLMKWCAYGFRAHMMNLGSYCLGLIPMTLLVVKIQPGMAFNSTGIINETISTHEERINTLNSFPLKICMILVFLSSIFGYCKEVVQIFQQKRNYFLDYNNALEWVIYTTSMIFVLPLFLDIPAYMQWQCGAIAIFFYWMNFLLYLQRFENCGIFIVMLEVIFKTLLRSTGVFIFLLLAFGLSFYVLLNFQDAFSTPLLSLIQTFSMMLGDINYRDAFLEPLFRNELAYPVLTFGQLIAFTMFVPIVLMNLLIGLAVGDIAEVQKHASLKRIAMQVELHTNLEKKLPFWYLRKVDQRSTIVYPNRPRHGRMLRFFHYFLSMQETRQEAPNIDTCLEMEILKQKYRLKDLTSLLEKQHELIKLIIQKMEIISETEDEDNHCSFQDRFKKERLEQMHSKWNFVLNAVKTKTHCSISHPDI
Chain of Transient receptor potential cation channel subfamily A member 1 (Rattus norvegicus) (Q6RI86 whole entry): as above

C=CCNC(=O)CCCCCCCOc1cc(O)cc(C(C)(C)CCCCCC)c1
Ki (Cannabinoid receptor 1 [1]): 0.00722 µM | Ki (Cannabinoid receptor 2 [2]): 0.00736 µM | Ratio Ki (Homo sapiens [3]): 0.98 | Ratio Ki (Homo sapiens [4]): 1.02 | EC50 (Cannabinoid receptor 1 [5]): 0.138 µM | Emax (Cannabinoid receptor 1 [6]): 60.6% | EC50 (Cannabinoid receptor 2 [7]): 0.0447 µM | Emax (Cannabinoid receptor 2 [8]): 13.4% | Activity (Mus musculus [9]): Active | Activity (Mus musculus [10]): Active | Activity (Mus musculus [11]): Toxic | Efficacy [12]: 18.6% | EC50 [13]: 6.9 µM | IC50 [14]: 23.9 µM | Efficacy [15]: 51.3% | EC50 [16]: 2.7 µM | IC50 [17]: 7.4 µM | IC50 [18]: 188 µM
